Source: ChEMBL document CHEMBL3797173, “Synthesis, anticancer activity, and SAR analyses of compounds containing the 5:7-fused 4,6,8-triaminoimidazo[4,5-e][1,3]diazepine ring system” (Bioorg Med Chem, 2016)

What was measured:
A549 = assay: Anticancer activity against human A549 cells incubated for 72 hrs by WST1 assay; type: functional, cell-based
In short: (§1)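 Cells (0.5–1.7x10³ per well) seeded in RPMI + 10% FBS the day before dosing. Endpoint: WST-1 reagent added, 4 h further incubation at 37 °C, 5% CO₂, then absorbance read at 450–690 nm. IC50 derived from these readouts.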

[1] = Anticancer activity against human H460 cells incubated for 72 hrs by WST1 assay; type: functional, cell-based, NCI-H460; in short: as §1
MCF7 = assay: Anticancer activity against human MCF7 cells incubated for 72 hrs by WST1 assay; type: functional, cell-based; in short: as §1
[2] = Anticancer activity against human OVCAR3 cells incubated for 72 hrs by WST1 assay; type: functional, cell-based, OVCAR-3; in short: as §1
[3] = Anticancer activity against human PC3 cells incubated for 72 hrs by WST1 assay; type: functional, cell-based, PC-3; in short: as §1
MDA-MB-231 = assay: Anticancer activity against human MDA-MB-231 cells incubated for 72 hrs by WST1 assay; type: functional, cell-based; in short: as §1
[4] = Homo sapiens, A549, 72 h, read-out: IC50
[5] = Homo sapiens, NCI-H460, 72 h, read-out: IC50
[6] = Homo sapiens, MCF7, 72 h, read-out: IC50
[7] = Homo sapiens, OVCAR-3, 72 h, read-out: IC50
[8] = Homo sapiens, PC-3, 72 h, read-out: IC50
[9] = Homo sapiens, MDA-MB-231, 72 h, read-out: IC50

SMILES | IC50 (A549; [4]) | IC50 (MCF7; [6]) | IC50 (MDA-MB-231; [9]) | IC50 (MDA-MB-231; mda-mb-231) | IC50 (A549; a549) | IC50 (MCF7; mcf7) | IC50 [1, 5] | IC50 [2, 7] | IC50 [3, 8] | IC50 ([2]; ovcar-3) | IC50 ([1]; nci-h460) | IC50 ([3]; pc-3)
CCCCCCCCCCCCCC/N=c1\nc(N)c2ncn(Cc3ccccc3)c2c(N)n1 | 4.25 µM | 4.1 µM | 5.85 µM |  |  |  | 6.75 µM | 5.5 µM | 4.2 µM |  |  | 
CC/N=c1\nc(N)c2nc[nH]c2c(N)n1 | 38 µM | > 100 µM |  | Not Active |  |  | 22 µM |  | > 100 µM | Not Active |  | 
CCCCCCCC/N=c1\nc(N)c2nc[nH]c2c(N)n1 |  |  |  | Not Active | Not Active | Not Active |  |  |  | Not Active | Not Active | Not Active
Nc1n/c(=N\CCc2ccccc2)nc(N)c2c1ncn2Cc1ccccc1 | 20.4 µM | 10.4 µM | 17.9 µM |  |  |  | 36.6 µM | 31.7 µM | 13.1 µM |  |  | 
Nc1n/c(=N\CCCCc2ccccc2)nc(N)c2c1ncn2Cc1ccccc1 | 15.3 µM | 8.8 µM | 16.6 µM |  |  |  | 18.8 µM | 37.3 µM | > 75 µM |  |  | 
CCCCCCCCCCCCCCCCCC/N=c1\nc(N)c2ncn(Cc3ccccc3)c2c(N)n1 | 5.3 µM | 8.3 µM | 5.4 µM |  |  |  | 5.4 µM | 4.95 µM | 5.45 µM |  |  | 
CCCCCCCCCCCCCCCCCC/N=c1\nc(N)c2nc[nH]c2c(N)n1 | 1.85 µM | 3.53 µM | 1.43 µM |  |  |  | 1.75 µM | 3.1 µM | 2.61 µM |  |  | 

The next lines start with results.

IC50 (A549; [4]) | IC50 (MCF7; [6]) | IC50 (MDA-MB-231; [9]) | IC50 (MDA-MB-231; mda-mb-231) | IC50 (A549; a549) | IC50 (MCF7; mcf7) | SMILES | IC50 [1, 5] | IC50 [2, 7] | IC50 [3, 8] | IC50 ([2]; ovcar-3) | IC50 ([1]; nci-h460) | IC50 ([3]; pc-3)
5.9 µM | 3 µM | 3.6 µM |  |  |  | CCCCCCCC/N=c1\nc(N)c2ncn(Cc3ccc(F)cc3)c2c(N)n1 | 4.7 µM | 4.3 µM | 3.8 µM |  |  | 
3.83 µM | 4.55 µM | 4.75 µM |  |  |  | CCCCCCCC/N=c1\nc(N)c2ncn(Cc3ccccc3)c2c(N)n1 | 7.45 µM | 4.98 µM | 5.93 µM |  |  | 
1.8 µM | 1.4 µM | 2.05 µM |  |  |  | CCCCCCCCCC/N=c1\nc(N)c2ncn(Cc3ccccc3)c2c(N)n1 | 3.2 µM | 3.95 µM | 5.15 µM |  |  | 
5.7 µM | 3.8 µM | 2.55 µM |  |  |  | CCCCCCCC/N=c1\nc(N)c2ncn(Cc3ccc(OC)cc3)c2c(N)n1 | 4.2 µM | 3.75 µM | 5.9 µM |  |  | 
